miR122 inh = miR-122 inhibition in Huh7 cells; Huh7 miR-122 Renilla luciferase sensor, 48 h; neutral wells = 0, positive control = 100; activation (reporter increase), % at 12.5 µM; 340,000 compounds, 0.3% hits; AID 602342;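 active = mean replicate activation score at least 90 and every replicate individually at or above 90; inconclusive = only one of the two criteria met; inactive = neither criterion met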;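 also: higher luciferase means less miR-122 activity so hits act as miR-122 inhibitors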
PGC1a acetyl inh = lowers PGC1a acetylation signal in U2OS cells; AlphaScreen anti-acetyl-lysine; with virally co-expressed GCN5 acetyltransferase; inhibition, % at 15.6 µM; 350,000 compounds, 0.17% hits; AID 651687;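 active = every replicate shows inhibition of at least 40%; inconclusive = mean inhibition at least 40% but some replicate below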
CAL PDZ FP-1 = CAL PDZ (human) peptide binding inhibition; Q9HD26; purified CAL PDZ, TMR-peptide fluorescence polarization, 1 h; inhibition, % at 24.9 µM; 300,000 compounds, 0.92% hits;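 active = mean inhibition of at least 30% with at least half of replicates also reaching 30%; inconclusive = no clear call, values can overlap the other calls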
CAL PDZ FP-2 = blocks peptide binding to human CAL PDZ domain; 330,000 compounds, 0.02% hits; purified CAL PDZ, TMR-peptide fluorescence polarization, 1 h; inhibition, % at 20 µM;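 active = highest replicate inhibition of at least 40%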
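Material – purified CerCALP PDZ construct · Detection – FP readout, S and P plane fluorescence · Measure – percent inhibition from loss of millipolarization · Controls – unlabelled peptide for full inhibition, DMSO wells as neutral · Probe or stimulus – TMR-labelled reporter peptide T*-PRC34 bound in PDZ groove · Times – 1 h at RT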
ARNT TACC3 PPI = ARNT/TACC3 interaction disruption; Q9Y6A5; AlphaScreen His-ARNT PAS-B/GST-TACC3 binding, luminescence; TACC3 fragment carries E629A point mutation; inhibition, % at 9.99 µM; 390,000 compounds, 0.66% hits; AID 623870;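 active = mean inhibition of replicates at least 50% and at least half of replicates each reaching 50%; inconclusive = half or more replicates reach 50% but mean below 50%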
F508del corr = correctors of CFTR F508del function in bronchial epithelial cells. CFBE cells, YFP halide quenching; stimulated with forskolin plus potentiator P3; % fluorescence drop versus neutral controls. activity (quench increase), % at 7.58 µM. 350,000 compounds, 0.36% hits. AID 720511;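 active = mean added fluorescence quench of at least 8% versus neutral control, with both replicates also reaching 8%; inconclusive = only one of the mean or replicate conditions met; inactive = mean below 8% and not both replicates reaching 8%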;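 also: cells transiently co-express mutant CFTR-F508del with the halide-sensitive YFP; corrector assay measuring rescue of mutant channel to the surface after 24 h compound exposure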
Each line names hits and unclear results; the compound was inactive in the other large screens. The list is not random: actives were taken first. Their share in the collection is about 1.7%.

COc1cccc2c1C(=O)c1c(O)c3c(c(O)c1C2=O)C[C@@](O)(C(=O)CO)C[C@@H]3O[C@H]1C[C@H](N)[C@@H](O)[C@H](C)O1	none (no result: F508del corr)
COc1cccc(NC(=O)Nc2ccc3c(c2)C(=O)N(C)[C@@H]2CC[C@@H](CC(=O)O)O[C@H]2CO3)c1	none (no result: CAL PDZ FP-1, CAL PDZ FP-2)
COc1cccc(CC(=O)Nc2ccc(N3CCOCC3)c(S(=O)(=O)Nc3ccccc3OC)c2)c1	miR122 inh 129 (no result: ARNT TACC3 PPI)
C[C@@H]1CN([C@@H](C)CO)C(=O)c2cc(NC(=O)CCCN(C)C)ccc2O[C@@H](C)CCCCO[C@H]1CN(C)CC1CCCCC1	none (no result: CAL PDZ FP-1, CAL PDZ FP-2, ARNT TACC3 PPI)
COc1ccc(S(=O)(=O)NCCc2ccccc2)cc1	none (no result: F508del corr)
C[C@@H]1CN([C@@H](C)CO)C(=O)c2cc(NC(=O)Nc3ccccc3)ccc2O[C@H]1CN(C)C(=O)Nc1ccccc1	none (no result: PGC1a acetyl inh, CAL PDZ FP-1, CAL PDZ FP-2)
O=C(Nc1nnc2n1CCS2)c1ccco1	ARNT TACC3 PPI 45
CCc1ccccc1NC(=O)CSC1=C(C#N)C(c2ccc(O)c(OC)c2)C2=C(CCCC2=O)N1 (stereo unspecified)	none (no result: ARNT TACC3 PPI, F508del corr)
CC(C)NC(=O)NS(=O)(=O)c1cnccc1NC1CC2CCC1C2 (stereo unspecified)	CAL PDZ FP-1 69 (no result: F508del corr)
Cc1[nH][nH]c(=O)c1C(c1cc(Br)ccc1O)c1c(C)[nH][nH]c1=O	ARNT TACC3 PPI active
CCS(=O)(=O)N1CCC2(CC1)CN(C(=O)NC(C)C)[C@H](CO)c1c2c2ccc(OC)cc2n1C	none (no result: miR122 inh, CAL PDZ FP-1, CAL PDZ FP-2, ARNT TACC3 PPI)
Cc1ccc(OCC(=O)Nc2c(C)ccc3nsnc23)cc1	CAL PDZ FP-1 52
CC(C)NC(=O)N[C@@H]1CC[C@H](CC(=O)NCc2ccc(Oc3ccccc3)cc2)O[C@H]1CO	ARNT TACC3 PPI 46 (no result: miR122 inh, CAL PDZ FP-1, CAL PDZ FP-2)
CCCC(=O)Nc1ccc2c(c1)OC[C@@H](C)N(CCc1ccccc1)C[C@H](C)[C@@H](OC)CN(C)C2=O	none (no result: CAL PDZ FP-1, CAL PDZ FP-2, ARNT TACC3 PPI)
C=C(C)CN(CC)C(=O)CSc1ccc(S(=O)(=O)N2CCN(Cc3ccccc3)CC2)cn1	CAL PDZ FP-1 69
O=C(NCC1CC1)[C@H]1[C@H](CO)[C@H]2Cn3c(ccc(-c4ccncc4)c3=O)[C@H]2N1Cc1cocn1	none (no result: CAL PDZ FP-1, CAL PDZ FP-2)
Cc1ccc(C)c(NC(=O)CSc2nnc(CSc3nc(C)cc(C)n3)n2Cc2ccco2)c1	miR122 inh 119 (no result: F508del corr)
CC(C)Oc1cccc(C(=O)NC(=S)Nc2cccc(NC(=O)c3ccccc3Cl)c2)c1	ARNT TACC3 PPI 49 (no result: F508del corr)
CCOC(=O)c1cnc(-n2[nH]c(C)c(Cc3ccccc3)c2=O)[nH]c1=O	ARNT TACC3 PPI 75 (no result: miR122 inh)
CCCC(=O)n1nc(-c2ccc(C)cc2)nc1NCc1ccco1	CAL PDZ FP-1 80.6 (no result: miR122 inh)
Cc1ccc(S(=O)(=O)Nc2ccccc2C(=O)N2CCCC2)cc1	none (no result: CAL PDZ FP-1)
COc1ccc2oc(C(=O)N3CCc4ccccc43)c(C)c2c1	miR122 inh 137 (no result: PGC1a acetyl inh)
COc1ccc(NS(=O)(=O)c2cc(NC(=O)COc3ccc(OC)cc3)ccc2N2CCOCC2)cc1	miR122 inh 110 (no result: CAL PDZ FP-1)
CO[C@H]1CN(C)C(=O)c2ccc(NC(=O)c3ccccc3F)cc2OC[C@H](C)NC[C@@H]1C	none (no result: miR122 inh, CAL PDZ FP-1, CAL PDZ FP-2, ARNT TACC3 PPI)
Cc1nnc(NC(=O)c2ccc(S(=O)(=O)N3CCCCC3C)cc2)o1 (stereo unspecified)	ARNT TACC3 PPI 51
Cc1ccc(NC(=O)COC(=O)Cn2ccc(=O)[nH]c2=O)cc1C	CAL PDZ FP-1 40 (no result: miR122 inh, PGC1a acetyl inh)
Cc1ccc(-n2c(CSc3nc(C)cc(C)n3)nnc2SCC(=O)NCc2ccco2)cc1	CAL PDZ FP-1 104 (no result: F508del corr)
CCC(=O)N(C)C[C@@H]1Oc2cc(C#Cc3ccccn3)ccc2S(=O)(=O)N([C@H](C)CO)C[C@@H]1C	none (no result: CAL PDZ FP-1, CAL PDZ FP-2)
Oc1cccc2ccc(/C=C/c3ccccc3Br)nc12	CAL PDZ FP-1 59 (no result: PGC1a acetyl inh)
COC(=O)C(C(=O)OC)=C(/C=C/N(C)C)N(C)C	CAL PDZ FP-1 46 (no result: F508del corr)
Cc1noc(C)c1S(=O)(=O)Nc1ccc2c(c1)C(=O)N([C@@H](C)CO)C[C@H](C)[C@@H](CN(C)C(=O)Nc1ccc3c(c1)OCO3)O2	none (no result: CAL PDZ FP-1, CAL PDZ FP-2)
COc1ccc(S(=O)(=O)N(C)C[C@@H]2OCCCC[C@H](C)Oc3ccc(NC(=O)NC(C)C)cc3C(=O)N([C@H](C)CO)C[C@@H]2C)cc1	none (no result: CAL PDZ FP-1, CAL PDZ FP-2)
Cc1ccc(NC(=O)CSC2=NN3CCCC(=O)N=C3S2)c(C)c1	F508del corr 9.7 (no result: CAL PDZ FP-1)
